Experimental data published in ChEMBL document CHEMBL5058577, “EUbOPEN Chemogenomics Library 2 (Multiplex)” (2022).

System: Fibroblast
Test: Multiplex assay against human fibroblast
Assay type: toxicity, cell-based
In short: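 Live cells were stained at seeding with Hoechst33342, BioTracker Green Microtubule Cytoskeleton Dye, MitoTracker Red and Annexin V Alexa Fluor 680, then imaged on a CQ1 microscope at 37°C and 5% CO2 after compound addition. CellPathfinder machine-learning gating split cells into Hoechst high-intensity objects or normal cells. Normal cells were split into healthy, pyknosed or fragmented nuclei, and pyknosed cells into mitotic or apoptotic. Tubulin, mitochondrial-mass and membrane-permeability phenotypes are per cents of healthy-nucleus cells.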

[1] = 12 h, 1 µM, compound concentration 1 uM, replicate 1
[2] = 12 h, 1 µM, compound concentration 1 uM, replicate 2
[3] = 12 h, 10 µM, compound concentration 10 uM, replicate 1
[4] = 12 h, 10 µM, compound concentration 10 uM, replicate 2
[5] = 24 h, 1 µM, compound concentration 1 uM, replicate 1
[6] = 24 h, 1 µM, compound concentration 1 uM, replicate 2
[7] = 24 h, 10 µM, compound concentration 10 uM, replicate 1
[8] = 24 h, 10 µM, compound concentration 10 uM, replicate 2
[9] = 48 h, 1 µM, compound concentration 1 uM, replicate 1
[10] = 48 h, 1 µM, compound concentration 1 uM, replicate 2
[11] = 48 h, 10 µM, compound concentration 10 uM, replicate 1
[12] = 48 h, 10 µM, compound concentration 10 uM, replicate 2

CC(C)(C)c1cc(NC(=O)Nc2ccc(-c3cn4c(n3)sc3cc(OCCN5CCOCC5)ccc34)cc2)no1 [QUIZARTINIB]
Population Apoptotic (%) [1]: 42%
Population Fragmented Nuclei (%) [1]: 16%
Population Healthy Nuclei (%) [1]: 65%
Population Hoechst High Intensity Objects (%) [1]: 2%
Population Membrane Permeable-Phenotype (%) [1]: 0%
Population Mitochondria Different-Phenotype (%) [1]: 7%
Population Mitotic Cells (%) [1]: 57%
Population Normal (%) [1]: 97%
Population Pyknosed Nuclei (%) [1]: 17%
Population Tubulin-Different-Phenotype (%) [1]: 31%
Total Cell Count [1]: 150
Population Apoptotic (%) [2]: 41%
Population Fragmented Nuclei (%) [2]: 24%
Population Healthy Nuclei (%) [2]: 52%
Population Membrane Permeable-Phenotype (%) [2]: 1%
Population Mitochondria Different-Phenotype (%) [2]: 5%
Population Mitotic Cells (%) [2]: 58%
Population Pyknosed Nuclei (%) [2]: 23%
Population Tubulin-Different-Phenotype (%) [2]: 41%
Total Cell Count [2]: 137
Population Apoptotic (%) [3]: 43%
Population Fragmented Nuclei (%) [3]: 34%
Population Healthy Nuclei (%) [3]: 56%
Population Hoechst High Intensity Objects (%) [3]: 3%
Population Membrane Permeable-Phenotype (%) [3]: 0%
Population Mitochondria Different-Phenotype (%) [3]: 10%
Population Mitotic Cells (%) [3]: 56%
Population Normal (%) [3]: 96%
Population Pyknosed Nuclei (%) [3]: 8%
Population Tubulin-Different-Phenotype (%) [3]: 75%
Total Cell Count [3]: 190
Population Apoptotic (%) [4]: 48%
Population Fragmented Nuclei (%) [4]: 35%
Population Healthy Nuclei (%) [4]: 45%
Population Hoechst High Intensity Objects (%) [4]: 5%
Population Membrane Permeable-Phenotype (%) [4]: 5%
Population Mitochondria Different-Phenotype (%) [4]: 5%
Population Mitotic Cells (%) [4]: 51%
Population Normal (%) [4]: 94%
Population Pyknosed Nuclei (%) [4]: 18%
Population Tubulin-Different-Phenotype (%) [4]: 70%
Total Cell Count [4]: 162
Population Apoptotic (%) [5]: 58%
Population Fragmented Nuclei (%) [5]: 14%
Population Healthy Nuclei (%) [5]: 72%
Population Hoechst High Intensity Objects (%) [5]: 1%
Population Membrane Permeable-Phenotype (%) [5]: 0%
Population Mitochondria Different-Phenotype (%) [5]: 6%
Population Mitotic Cells (%) [5]: 41%
Population Normal (%) [5]: 98%
Population Pyknosed Nuclei (%) [5]: 12%
Population Tubulin-Different-Phenotype (%) [5]: 32%
Total Cell Count [5]: 137
Population Apoptotic (%) [6]: 42%
Population Fragmented Nuclei (%) [6]: 25%
Population Healthy Nuclei (%) [6]: 61%
Population Hoechst High Intensity Objects (%) [6]: 3%
Population Membrane Permeable-Phenotype (%) [6]: 2%
Population Mitotic Cells (%) [6]: 57%
Population Normal (%) [6]: 96%
Population Pyknosed Nuclei (%) [6]: 13%
Population Tubulin-Different-Phenotype (%) [6]: 44%
Total Cell Count [6]: 152
Population Apoptotic (%) [7]: 75%
Population Fragmented Nuclei (%) [7]: 33%
Population Healthy Nuclei (%) [7]: 57%
Population Hoechst High Intensity Objects (%) [7]: 1%
Population Membrane Permeable-Phenotype (%) [7]: 0%
Population Mitochondria Different-Phenotype (%) [7]: 21%
Population Mitotic Cells (%) [7]: 25%
Population Normal (%) [7]: 98%
Population Pyknosed Nuclei (%) [7]: 8%
Population Tubulin-Different-Phenotype (%) [7]: 71%
Total Cell Count [7]: 190
Population Apoptotic (%) [8]: 39%
Population Fragmented Nuclei (%) [8]: 40%
Population Healthy Nuclei (%) [8]: 46%
Population Hoechst High Intensity Objects (%) [8]: 4%
Population Membrane Permeable-Phenotype (%) [8]: 1%
Population Mitochondria Different-Phenotype (%) [8]: 10%
Population Mitotic Cells (%) [8]: 60%
Population Normal (%) [8]: 95%
Population Pyknosed Nuclei (%) [8]: 13%
Population Tubulin-Different-Phenotype (%) [8]: 70%
Total Cell Count [8]: 179
Population Apoptotic (%) [9]: 75%
Population Fragmented Nuclei (%) [9]: 19%
Population Healthy Nuclei (%) [9]: 71%
Population Hoechst High Intensity Objects (%) [9]: 8%
Population Membrane Permeable-Phenotype (%) [9]: 0%
Population Mitochondria Different-Phenotype (%) [9]: 5%
Population Mitotic Cells (%) [9]: 25%
Population Normal (%) [9]: 91%
Population Pyknosed Nuclei (%) [9]: 9%
Population Tubulin-Different-Phenotype (%) [9]: 38%
Total Cell Count [9]: 145
Population Apoptotic (%) [10]: 42%
Population Fragmented Nuclei (%) [10]: 30%
Population Healthy Nuclei (%) [10]: 60%
Population Hoechst High Intensity Objects (%) [10]: 3%
Population Membrane Permeable-Phenotype (%) [10]: 1%
Population Mitochondria Different-Phenotype (%) [10]: 8%
Population Mitotic Cells (%) [10]: 57%
Population Normal (%) [10]: 96%
Population Tubulin-Different-Phenotype (%) [10]: 34%
Total Cell Count [10]: 158
Population Apoptotic (%) [11]: 79%
Population Fragmented Nuclei (%) [11]: 30%
Population Healthy Nuclei (%) [11]: 56%
Population Hoechst High Intensity Objects (%) [11]: 7%
Population Membrane Permeable-Phenotype (%) [11]: 0%
Population Mitochondria Different-Phenotype (%) [11]: 25%
Population Mitotic Cells (%) [11]: 20%
Population Normal (%) [11]: 92%
Population Pyknosed Nuclei (%) [11]: 13%
Population Tubulin-Different-Phenotype (%) [11]: 74%
Total Cell Count [11]: 195
Population Apoptotic (%) [12]: 60%
Population Fragmented Nuclei (%) [12]: 44%
Population Healthy Nuclei (%) [12]: 50%
Population Hoechst High Intensity Objects (%) [12]: 3%
Population Membrane Permeable-Phenotype (%) [12]: 2%
Population Mitochondria Different-Phenotype (%) [12]: 6%
Population Mitotic Cells (%) [12]: 40%
Population Normal (%) [12]: 96%
Population Pyknosed Nuclei (%) [12]: 5%
Population Tubulin-Different-Phenotype (%) [12]: 59%
